What was measured:
[1] = system: A549; experiment: Antiproliferative activity against human A549 cells after 72 hrs by CCK-8 assay; type: functional, cell-based; details: A549, 72 h
Procedure, shortened: (§1)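 Cells seeded at 5 × 10³/well; A549, MCF7 and SH-SY5Y grown in DMEM, CNE and L-02 in RPMI-1640 (10% FBS, pen/strep, 37 °C, 5% CO₂). Compounds in DMSO, diluted in medium; 72 h exposure versus DMSO vehicle. CCK-8 absorbance read at 450 nm; viability taken as treated/control absorbance, IC₅₀ from curve fit. Triplicate wells, three independent experiments.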

[2] = system: SH-SY5Y; experiment: Antiproliferative activity against human SH-SY5Y cells after 72 hrs by CCK-8 assay; type: functional, cell-based; procedure, shortened: as §1
[3] = system: CNE; experiment: Antiproliferative activity against human CNE cells after 72 hrs by CCK-8 assay; type: functional, cell-based; procedure, shortened: as §1
[4] = system: L02; experiment: Antiproliferative activity against human L02 cells after 72 hrs by CCK-8 assay; type: cell-based; details: L02, 72 h; procedure, shortened: as §1
[5] = system: MCF7; experiment: Antiproliferative activity against human MCF7 cells after 72 hrs by CCK-8 assay; type: functional, cell-based; details: MCF7, 72 h; procedure, shortened: as §1

| SMILES | IC50 [1] [µM] | IC50 [2] [µM] | IC50 [3] [µM] | IC50 [4] [µM] | IC50 [5] [µM] |
| --- | --- | --- | --- | --- | --- |
| Cc1cnc2nc1Nc1cc(cc(N3CCOCC3)c1)Nc1ncc(C)c(n1)Nc1cc(cc(N3CCOCC3)c1)N2 | > 50 | > 50 | > 50 | > 50 | > 50 |
| FC(F)(F)c1cc2cc(c1)Nc1nccc(n1)Nc1cc(cc(C(F)(F)F)c1)Nc1nccc(n1)N2 | 2.05 | 1.43 | 15.6 | 20.4 | 5.38 |
| COc1cnc2nc1Nc1cccc(c1)Nc1ncc(OC)c(n1)Nc1cccc(c1)N2 | > 50 | > 50 | > 50 | > 50 | > 50 |
| CCOC(=O)c1cc2cc(c1)Nc1nc(ncc1Cl)Nc1cc(cc(C(=O)OCC)c1)Nc1nc(ncc1Cl)N2 | > 50 | > 50 | > 50 | > 50 | > 50 |
| Cc1cnc2nc1Nc1cccc(c1)Nc1ncc(C)c(n1)Nc1cccc(c1)N2 | 7.42 | 17.5 | 23.7 | 9.89 | 18.8 |
| Fc1cnc2nc1Nc1cccc(c1)Nc1ncc(F)c(n1)Nc1cccc(c1)N2 | > 50 | > 50 | > 50 | > 50 | > 50 |
| Brc1cc2cc(c1)Nc1nccc(n1)Nc1cc(Br)cc(c1)Nc1nccc(n1)N2 | 6.55 | 2.96 | > 50 | 47.9 | 9.24 |
| Fc1cnc2nc1Nc1cc(cc(C(F)(F)F)c1)Nc1ncc(Cl)c(n1)Nc1cc(cc(C(F)(F)F)c1)N2 | > 50 | > 50 | > 50 | > 50 | > 50 |
| Fc1cnc2nc1Nc1cc(cc(C(F)(F)F)c1)Nc1ncc(F)c(n1)Nc1cc(cc(C(F)(F)F)c1)N2 | > 50 | > 50 | > 50 | > 50 | > 50 |
| c1cc2cc(c1)Nc1nccc(n1)Nc1cccc(c1)Nc1nccc(n1)N2 | > 50 | > 50 | > 50 | > 50 | > 50 |
| COc1cnc2nc1Nc1cc(cc(N3CCOCC3)c1)Nc1ncc(OC)c(n1)Nc1cc(cc(N3CCOCC3)c1)N2 | > 50 | > 50 | > 50 | > 50 | > 50 |
